Experimental data published in ChEMBL document CHEMBL1147035, “Synthesis and in vitro evaluation of targeted tetracycline derivatives: effects on inhibition of matrix metalloproteinases” (Bioorg Med Chem, 2007).
Calls of active or inactive are those of the source. The rule behind the calls is not given here.

What was measured:
SW1353 = assay: Inhibition of IL-1-beta-induced MMP13 production in human SW1353 cells at 50 uM; type: functional, cell-based
Outline: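 SW-1353 human chondrosarcoma cells grown to confluence in Ham's F12 with 10% FBS, then serum-free medium with 0.1% BSA for 24 h. Cells pretreated 30 min with DMSO vehicle or compound (6×10^-6 to 5×10^-5 M), then stimulated with rmIL-1β 10 ng/mL for 24 h. Total secreted MMP-13 (pro plus mature) in medium measured by ELISA.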

Collagenase 3 = Collagenase 3 (Homo sapiens, UniProt P45452); assay: Inhibition of human MMP13
Outline: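 Human pro-MMP-13 (2 µg/mL in developing buffer) activated with 2 mM APMA for 1 h at 37 °C, then stopped on ice. Enzyme preincubated 30 min at 37 °C with compound (serial 1/10 dilutions from DMSO stocks), then incubated 6 h at 37 °C with fluorogenic substrate Dnp-Pro-Cha-Gly-Cys(ME)-His-Ala-Lys(Nma)-NH2. Fluorescence read at ex 340/em 440 nm, in triplicate. IC50 from 3 points in the linear range of % control fluorescence.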

Stromelysin-1 = Stromelysin-1 (Homo sapiens, UniProt P08254); assay: Inhibition of human MMP3
Chain of Stromelysin-1 (P08254 whole entry): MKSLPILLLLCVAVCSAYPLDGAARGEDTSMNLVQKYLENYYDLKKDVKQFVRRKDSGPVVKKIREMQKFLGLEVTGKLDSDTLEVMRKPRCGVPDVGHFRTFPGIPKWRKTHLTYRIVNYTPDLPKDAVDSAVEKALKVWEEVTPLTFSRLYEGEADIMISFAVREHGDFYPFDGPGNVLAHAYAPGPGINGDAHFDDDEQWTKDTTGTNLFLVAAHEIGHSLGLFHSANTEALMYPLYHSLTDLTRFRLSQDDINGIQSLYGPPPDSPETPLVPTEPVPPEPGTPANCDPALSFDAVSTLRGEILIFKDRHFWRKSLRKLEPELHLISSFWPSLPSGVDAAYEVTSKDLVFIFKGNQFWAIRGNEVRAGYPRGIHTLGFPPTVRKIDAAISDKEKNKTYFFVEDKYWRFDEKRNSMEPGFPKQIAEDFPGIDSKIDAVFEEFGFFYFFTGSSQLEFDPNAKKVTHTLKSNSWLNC
Outline: (§1)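 Human pro-enzymes activated with 2 mM APMA at 37 °C (MMP-2 30 min; MMP-3, MMP-8 1 h), then preincubated 30 min at 37 °C with inhibitor diluted from 10^-3 to 10^-6 M. Substrates: Mca-RPKPYA-Nva-WMK(Dnp)-NH2 for MMP-3; Dnp-Pro-Cha-Gly-Cys(ME)-His-Ala-Lys(Nma)-NH2 for MMP-2 and MMP-8. Incubated 6 h at 37 °C; fluorescence read at ex 340/em 440 nm. Triplicates; IC50 from 3 central linear points.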

Oryctolagus cuniculus [1] = species: Oryctolagus cuniculus; assay: (§2) Reduction of IL1-beta plus […]-induced proteoglycan degradation in rabbit articular cartilage at 200 uM relative to control; type: functional
Outline: (§3)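 Rabbit articular cartilage fragments were prelabelled with 35SO4 and washed. They were then cultured 24 h with 1 ng/mL rmIL-1β, with or without compound, and moved to 5×10^-4 M APMA for another 24 h. Fragments were digested with papain, and the % radioactivity released to the medium was counted. Means ± sem, n = 8/group; ANOVA with Dunnett's test.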

Neutrophil collagenase = Neutrophil collagenase (Homo sapiens, UniProt P22894); assay: Inhibition of human MMP8; outline: as §1
Chain of Neutrophil collagenase (P22894 whole entry): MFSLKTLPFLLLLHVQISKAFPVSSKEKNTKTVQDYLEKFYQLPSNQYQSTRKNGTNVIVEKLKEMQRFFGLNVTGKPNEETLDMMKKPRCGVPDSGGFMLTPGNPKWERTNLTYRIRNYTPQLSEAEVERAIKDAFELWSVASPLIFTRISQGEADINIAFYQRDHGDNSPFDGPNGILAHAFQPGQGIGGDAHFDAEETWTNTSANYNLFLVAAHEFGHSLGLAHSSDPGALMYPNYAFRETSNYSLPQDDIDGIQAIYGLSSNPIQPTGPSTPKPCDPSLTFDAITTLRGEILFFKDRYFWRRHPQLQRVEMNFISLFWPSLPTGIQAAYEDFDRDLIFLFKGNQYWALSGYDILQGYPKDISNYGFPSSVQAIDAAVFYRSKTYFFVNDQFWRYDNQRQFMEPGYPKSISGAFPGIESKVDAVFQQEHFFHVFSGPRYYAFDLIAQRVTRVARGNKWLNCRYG

[2] = target: 72 kDa type IV collagenase (Homo sapiens, UniProt P08253); assay: Inhibition of human MMP2; outline: as §1
Chain of 72 kDa type IV collagenase (P08253 whole entry): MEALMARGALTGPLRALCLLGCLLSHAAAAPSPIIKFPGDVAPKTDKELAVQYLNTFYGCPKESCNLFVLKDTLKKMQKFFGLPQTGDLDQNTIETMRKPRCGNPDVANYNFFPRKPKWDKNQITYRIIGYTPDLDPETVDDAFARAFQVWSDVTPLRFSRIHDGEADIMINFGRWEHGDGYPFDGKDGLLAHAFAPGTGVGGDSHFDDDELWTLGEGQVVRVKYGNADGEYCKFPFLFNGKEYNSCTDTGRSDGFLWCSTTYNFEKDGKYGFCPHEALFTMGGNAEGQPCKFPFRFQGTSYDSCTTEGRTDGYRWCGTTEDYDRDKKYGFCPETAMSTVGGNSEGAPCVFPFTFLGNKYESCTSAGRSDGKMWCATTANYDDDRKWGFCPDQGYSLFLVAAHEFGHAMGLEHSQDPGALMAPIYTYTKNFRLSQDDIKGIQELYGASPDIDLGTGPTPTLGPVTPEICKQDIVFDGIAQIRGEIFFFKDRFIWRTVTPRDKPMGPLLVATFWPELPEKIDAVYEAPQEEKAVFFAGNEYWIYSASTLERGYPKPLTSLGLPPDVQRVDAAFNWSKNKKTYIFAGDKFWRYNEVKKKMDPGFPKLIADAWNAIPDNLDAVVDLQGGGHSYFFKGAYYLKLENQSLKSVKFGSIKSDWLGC

[3] = (§4) Inhibition of IL1-beta plus […]-induced proteoglycan degradation in rabbit articular cartilage at 100 uM relative to control; type: functional, Oryctolagus cuniculus; set-up: scale not given: the % may be the effect or the level left
Outline: (§5)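 Rabbit articular cartilage fragments prelabeled with 35SO4 and washed. Incubated 24 h with or without 1 ng/mL rmIL-1β, with or without compound. Fragments then moved to 5×10^-4 M APMA for 24 h and digested in papain. Radioactivity counted by liquid scintillation. Degradation = media cpm/(media + tissue cpm) ×100. Means ± sem, n = 8/group.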

[4] = Inhibition of IL-1-beta-induced collagen degradation in rabbit articular cartilage at 100 uM in presence of plasmin relative to control; type: functional, Oryctolagus cuniculus; set-up: scale not given: the % may be the effect or the level left
Outline: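 Non-radiolabeled rabbit articular cartilage fragments cultured 48 h with or without 10 ng/mL IL-1β plus 0.1 U/mL EACA- and Lys-free plasmin, with or without compound. Media and tissue hydrolyzed in 6 M HCl at 110 °C for 12 h. Hydroxyproline measured colorimetrically; degradation = media OH-Pro/(media + tissue OH-Pro) ×100. Means ± sem, n = 8/group; ANOVA with Dunnett's test.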

Oryctolagus cuniculus [5] = species: Oryctolagus cuniculus; assay: as §4; type: functional; outline: as §5
[6] = as §2; type: functional, Oryctolagus cuniculus; set-up: scale not given: the % may be the effect or the level left; outline: as §3

| SMILES | Activity (SW1353) | IC50 (Collagenase 3) | IC50 (Stromelysin-1) | Activity (Oryctolagus cuniculus [1]) | IC50 (Neutrophil collagenase) | IC50 [2] | Activity [3] | Activity [4] | Activity (Oryctolagus cuniculus [5]) | Activity [6] |
| --- | --- | --- | --- | --- | --- | --- | --- | --- | --- | --- |
| C[C@@]1(O)c2cccc(O)c2C(=O)C2=C(O)[C@]3(O)C(=O)C(C(N)=O)=C(O)[C@@H]([N+](C)(C)C)C3CC21 (stereo partly specified) | inactive | 120 µM | 150 µM | inactive | 110 µM | 140 µM |  |  |  |  |
| C[C@H]1c2cccc(O)c2C(=O)C2=C(O)[C@]3(O)C(=O)C(C(N)=O)=C(O)[C@@H](N(C)C)[C@@H]3C(O)[C@@H]21.O (single isomer, unassigned) [DOXYCYCLINE] | Active | 40 µM | 25 µM |  | 31 µM | 24 µM | 8% | 89% |  |  |
| C[C@H]1c2cccc(O)c2C(=O)C2=C(O)[C@]3(O)C(=O)C(C(N)=O)=C(O)[C@@H]([N+](C)(C)C)C3[C@H](O)C21.[I-] (stereo partly specified) | inactive | 4.9 µM | 81 µM |  | 11 µM | 7.7 µM |  | 66% | inactive |  |
| CN(C)[C@@H]1C(O)=C(C(N)=O)C(=O)[C@@]2(O)C(O)=C3C(=O)c4c(O)cccc4[C@@](C)(O)[C@H]3C[C@@H]12 [TETRACYCLINE] | Active | 180 µM | 140 µM |  | 180 µM | 220 µM |  |  |  | 29% |
